Tests used:
[1] = molecular target: T1, Falcipain 2 (Plasmodium falciparum, UniProt Q9N6S8); test: Inhibition of Plasmodium falciparum recombinant falcipain-2
T1 sequence (Q9N6S8 whole entry): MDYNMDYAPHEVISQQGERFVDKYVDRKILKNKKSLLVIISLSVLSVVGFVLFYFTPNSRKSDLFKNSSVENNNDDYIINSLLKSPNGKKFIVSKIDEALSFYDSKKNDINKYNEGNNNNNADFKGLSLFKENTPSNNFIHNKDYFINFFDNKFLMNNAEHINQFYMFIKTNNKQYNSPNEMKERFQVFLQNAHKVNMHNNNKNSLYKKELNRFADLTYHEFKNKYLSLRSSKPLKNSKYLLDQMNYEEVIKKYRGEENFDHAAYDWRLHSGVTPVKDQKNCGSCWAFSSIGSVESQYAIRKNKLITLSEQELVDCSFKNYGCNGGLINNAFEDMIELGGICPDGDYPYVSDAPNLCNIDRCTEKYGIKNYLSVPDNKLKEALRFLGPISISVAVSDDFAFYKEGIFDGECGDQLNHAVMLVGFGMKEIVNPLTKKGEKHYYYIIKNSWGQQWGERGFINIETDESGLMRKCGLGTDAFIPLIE
Method in brief: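 Recombinant enzyme (~1 nM) preincubated 30 min at room temperature with inhibitor dilutions (from 100× DMSO stocks) in 100 mM sodium acetate pH 5.5, 10 mM dithiothreitol; benzyloxycarbonyl peptide fluorogenic substrate then added, fluorescence followed continuously 30 min at room temperature. IC50 from activity versus inhibitor concentration plots.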

[2] = system: Plasmodium falciparum; test: Antiparasitic activity against Plasmodium falciparum W2; format: functional, organism-based
Method in brief: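 W2 (chloroquine-resistant) P. falciparum cultured at 1% parasitaemia, 2% haematocrit. Inhibitors from 10 mM DMSO stocks added to 20 μM final, then serially diluted to 10 μM, 2 μM, 0.4 μM, 80, 16 and 3.2 nM, in duplicate plates. Cultures kept 2 days at 37 °C, washed and fixed in 1% formaldehyde/PBS. Parasitaemia read by flow cytometry with YOYO-1 DNA stain.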

Work on `O=C(NCCNc1ccnc2cc(Cl)ccc12)N/N=C/c1ccc(O)c(CN2CCCC2)c1O` yielded an IC50 [1] of 0.72 µM and an IC50 [2] of 1.07 µM.

Compound `O=C(NCCNc1ccnc2cc(Cl)ccc12)N/N=C/c1ccc(O)c(CN2CCN(c3ccnc4cc(Cl)ccc34)CC2)c1O` has an IC50 [1] of 3.16 µM and an IC50 [2] of 0.077 µM.

Compound `O=Cc1ccc(O)c(CN2CCN(c3ccnc4cc(Cl)ccc34)CC2)c1O` has an IC50 [1] of over 20 µM and an IC50 [2] of 1.07 µM.

For `NC(=O)N/N=C/c1ccc(O)c(CN2CCN(c3ccnc4cc(Cl)ccc34)CC2)c1O`, the IC50 [1] was over 20 µM and the IC50 [2] was 0.25 µM.

In the case of `NC(=S)N/N=C/c1ccc(O)c(CN2CCN(c3ccnc4cc(Cl)ccc34)CC2)c1O`, the IC50 [1] is reported as 2.25 µM and the IC50 [2] is reported as 3.75 µM.

`CCN(CC)Cc1c(O)ccc(C=O)c1O` showed an IC50 [1] of over 20 µM and an IC50 [2] of over 10 µM.

Work on `NC(=S)N/N=C/c1ccc(O)c(CN2CCCC2)c1O` yielded an IC50 [1] of 5.85 µM and an IC50 [2] of over 10 µM.

Compound `CN1CCN(Cc2c(O)ccc(/C=N/NC(N)=S)c2O)CC1` has an IC50 [1] of 18.2 µM and an IC50 [2] of over 10 µM.

With `CCN(CC)Cc1c(O)ccc(/C=N/NC(N)=S)c1O` the IC50 [1] was 11.1 µM and the IC50 [2] was over 10 µM.

`CCN(CC)Cc1c(O)ccc(/C=N/NC(=O)NCCNc2ccnc3cc(Cl)ccc23)c1O` showed an IC50 [1] of 2.6 µM and an IC50 [2] of 0.44 µM.

`O=Cc1ccc(O)c(CN2CCCCC2)c1O` was tested, and the IC50 [1] was over 20 µM and the IC50 [2] was over 10 µM.

Work on `O=Cc1ccc(O)c(CN2CCOCC2)c1O` yielded an IC50 [1] of over 20 µM and an IC50 [2] of over 10 µM.

In the case of `NC(=S)N/N=C/c1ccc(O)c(CN2CCCCC2)c1O`, the IC50 [1] is reported as 3.8 µM and the IC50 [2] is reported as over 10 µM.

With `CN1CCN(Cc2c(O)ccc(/C=N/NC(=O)NCCNc3ccnc4cc(Cl)ccc34)c2O)CC1` the IC50 [1] was over 20 µM and the IC50 [2] was 0.38 µM.

Work on `CN1CCN(Cc2c(O)ccc(C=O)c2O)CC1` yielded an IC50 [1] of over 20 µM and an IC50 [2] of over 10 µM.

Compound `O=Cc1ccc(O)c(CN2CCCC2)c1O` has an IC50 [1] of over 20 µM and an IC50 [2] of over 10 µM.

`O=C(NCCNc1ccnc2cc(Cl)ccc12)N/N=C/c1ccc(O)c(CN2CCOCC2)c1O` showed an IC50 [1] of over 20 µM and an IC50 [2] of 0.11 µM.

With `NC(=S)N/N=C/c1ccc(O)c(CN2CCOCC2)c1O` the IC50 [1] was over 20 µM and the IC50 [2] was over 10 µM.

Work on `O=C(NCCNc1ccnc2cc(Cl)ccc12)N/N=C/c1ccc(O)c(CN2CCCCC2)c1O` yielded an IC50 [1] of 0.63 µM and an IC50 [2] of 0.27 µM.
